Screens (PubChem)
This is a sample that favours compounds with a hit; in the whole collection about 2.3% have one here.
OXTR agonist: agonists of human oxytocin receptor. activation, % at 3 µM. AID 2435. CHO-OTR cells, Fluo-8 calcium fluorescence; normalized: DMSO 0%, oxytocin 100%. actives 0.32% (n = 320,000);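 active = activation above the mean of all tested compounds plus 3 SD, cutoff set per screening run, cut at about 20% in these data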;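 also: peak over basal fluorescence ratio from a 100 s FLIPR kinetic read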
V1R ag counter: activates human V1a receptor in oxytocin agonist counter-screen | activation, % at 3 µM | actives 0.25% (n = 320,000) | CHO-V1R cells, Fluo-8 calcium fluorescence, agonist mode; 0% DMSO, 100% 3 nM vasopressin | AID 2797 | P37288;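 active = activation above the mean activation of all tested compounds plus 3 SD, per screening run, cut at about 20% in these data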;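 also: signal is peak over basal fluorescence ratio across a 100 second FLIPR read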
OXTR potentiate: potentiators of human oxytocin receptor; P30559; actives 0.061% (n = 320,000); CHO-OTR cells, Fluo-8 calcium fluorescence, potentiator mode; 0% = oxytocin EC15, 100% = EC100; activation, % at 3 µM;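 active = activation above that plate's cutoff, the mean activation of tested compounds plus 3 SD, cut at about 6.6% in these data, passing the limit was not always enough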;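 also: 100% uses oxytocin at 75 nM as the full agonist control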
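Material: human OTR in CHO cells. Compound: 3.0 µM, one dose. Timing: compound 6 min at room temperature before oxytocin, 100 s read. Evaluation: % activation of max/min ratio relative to oxytocin controls. Replication: single well per compound, singlicate. Signal: Fluo-8 calcium dye fluorescence.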
TAAR1 ag: human TAAR1 agonism | Q96RJ0 | CHO RD-HGA16 TAAR1, Fluo-8 calcium fluorescence; vehicle wells 0%, saturating PEA agonist 100% | activation, % at 3 µM | actives 0.99% (n = 360,000) | AID 624467;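 active = activation above the mean activation of all test compounds in the run plus 3 SD, cut at about 38% in these data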
Target sequence (Q96RJ0 whole entry, looked up): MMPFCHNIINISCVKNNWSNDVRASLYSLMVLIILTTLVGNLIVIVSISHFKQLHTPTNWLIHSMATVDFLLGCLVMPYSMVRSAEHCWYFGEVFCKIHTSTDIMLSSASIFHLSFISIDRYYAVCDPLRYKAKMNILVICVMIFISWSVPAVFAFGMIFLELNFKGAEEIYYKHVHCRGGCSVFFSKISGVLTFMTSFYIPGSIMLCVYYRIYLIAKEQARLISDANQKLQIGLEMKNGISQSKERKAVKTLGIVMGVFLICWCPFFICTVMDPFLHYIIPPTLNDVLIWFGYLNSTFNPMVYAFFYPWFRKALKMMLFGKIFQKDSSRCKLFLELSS
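Assay system: CHO-derived RD-HGA16 cells with stable Gα16 and human TAAR1; timing: 17-24 h seeding, 75 min 37 °C dye, 30 min RT; read-out: % activation from peak over basal fluorescence ratio, DMSO-to-PEA scaled; measured by: kinetic Fluo-8 calcium fluorescence; benchmarks: low control DMSO, high control PEA (EC100); doses: 3 µM single concentration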
TAAR1 antagonist: antagonists of human TAAR1 | Q96RJ0 | actives 1.5% (n = 360,000) | inhibition, % at 3 µM | CHO RD-HGA16 TAAR1, Fluo-8 calcium fluorescence, antagonist;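 active = inhibition above a per-plate cutoff, the mean inhibition of test compounds on that plate plus 3 SD, cut at about 49% in these data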;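 also: 0% = DMSO plus EC80 beta-PEA response and 100% = DMSO alone without agonist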
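Test system – hTAAR1-expressing CHO RD-HGA16 cells, Gα16-coupled · Reagent – β-PEA at EC80 concentration, post-compound challenge · Compound dosing – 3 µM, single point · Timing – 140 s kinetic read after compound, 140 s after agonist · Detection – Fluo-8 intracellular calcium dye fluorescence, real-time kinetic reads · Control set – DMSO and EC80 PEA controls · Repeats – n of 1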
OXTR agonist cf: confirmation of human oxytocin receptor agonists; CHO-OTR cells, Fluo-8 calcium fluorescence, agonist; shares compounds with OXTR agonist; activation, % at 3 µM; actives 20% (n = 390);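 active = mean activation above about 20% derived from the earlier single-dose screen, limit read from the data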;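 also: peak over minimum fluorescence ratio per well during a 100 second FLIPR read; 0% = DMSO alone and 100% = oxytocin high control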
V1aR counter 3x: activates V1a receptor in oxytocin agonist counter-screen. shares compounds with OXTR agonist. CHO-V1R cells, Fluo-8 calcium fluorescence. activation, % at 3 µM. actives 10% (n = 390). AID 434991;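 active = mean activation over triplicate exceeds the hit threshold set in the earlier primary screen, cut at about 20% in these data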;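 also: peak over basal fluorescence ratio within a 100 second read; 0% = DMSO alone and 100% = 3 nM vasopressin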
The depositor's hits bear a star; / = no result given.

SMILES	OXTR agonist	V1R ag counter	OXTR potentiate	TAAR1 ag	TAAR1 antagonist	OXTR agonist cf	V1aR counter 3x
CCCCN(C(=O)c1ccc2c(c1)OCCO2)c1c(N)n(CC(C)C)c(=O)[nH]c1=O	0.6	0.5	-0.8	1.8	-6.5	/	/
FC(F)(F)c1ccccc1Cc1c(-c2cccc(Cl)c2)nc2ccc(Cl)cn12	/	/	/	0.8	-6.4	/	/
Cc1ccc(-c2nn(-c3ccccc3)cc2C2CC(c3cccs3)=NN2C(=O)CCCC(=O)O)cc1 (stereo not drawn)	23.1*	18.7	-11.8	12.9	20.3	7.4	2.5
COc1ccccc1CNCC(O)Cn1c2ccccc2c2ccccc21 (stereo not drawn)	22.1*	8.8	-14.0	29.2	10.8	11.1	6.7
Cc1cc(-c2nnc(SCC(=O)Nc3ccccc3C(F)(F)F)o2)c(C)n1-c1ccccc1	21.3*	16.4	-24.2	42.0*	11.5	24.3*	11.0
CCCN1CCN(CCCNC(=O)CN2C(=O)c3cccnc3Oc3ccc(C)cc32)CC1	0.1	1.1	-5.3	3.2	-15.4	/	/
CCOc1ccccc1Nc1nnc(SCc2nnc(-c3cc(OC)c(OC)c(OC)c3)o2)s1	-1.6	-1.7	-5.5	12.6	40.4	/	/
CC(=O)c1ccc(N2CCN(c3ccccc3O)CC2)c([N+](=O)[O-])c1	23.4*	14.8	-33.2	15.7	50.9*	14.4	12.5
Cc1cc(C)c2nc(N(CCCN(C)C)C(=O)c3ccc4c(c3)OCCO4)sc2c1	20.5*	3.8	-17.1	9.9	17.0	5.6	4.1
CCCCCN(C(=O)CCc1cn(CCCCC)c2ccccc12)c1ccc(Oc2cccnc2)cc1	/	/	/	-0.7	-9.3	/	/
CN(N=Cc1ccc(N(C)C)cc1)C(=O)c1ccccc1N	/	/	/	0.1	-0.2	/	/
O=C(O)c1cccc2c1-c1ccc(Cl)cc1C2	/	/	/	6.9	-4.0	/	/
CCOc1cc(CNC2CCCC2)cc(Cl)c1OCc1ccc(F)cc1	20.9*	10.0	-12.4	39.8*	16.0	6.2	3.9
C=CCN1C(=O)/C(=C/c2ccc(O)c(OC)c2)S/C1=N/c1nccs1	20.2*	18.1	-10.1	31.7	60.0*	26.8*	37.6*
COc1ccc(/C=C(\C#N)C(=O)NCc2ccccc2)cc1	0.3	0.6	-17.3	0.7	-3.5	/	/
CN(c1ccc(C(=O)Nc2cccc(O)c2)cc1)S(=O)(=O)c1ccccc1	2.4	7.8	-7.3	12.3	9.9	/	/
CC(=O)C1=C(c2ccccc2)NC(=S)NC1c1cc(Cl)c(OC(C)C)c(Cl)c1 (stereo not drawn)	19.9*	15.9	-8.0	14.4	17.2	17.1	14.7
Cc1ccc(C(=O)NC(=S)Nc2cc(C(F)(F)F)ccc2Cl)cc1	0.2	0.5	-4.5	6.6	21.9	/	/
COCCN1CCC(CNCc2cn(-c3cc(C)ccc3C)nc2-c2ccccc2)C1 (stereo not drawn)	0.3	-0.2	-4.1	0.5	-5.6	/	/
Cc1cc2nc(-c3ccc(C#N)cc3)c(Cc3ccsc3)n2c(C)c1Br	/	/	/	-0.7	-11.4	/	/
O=C(Cc1c(Cl)cccc1Cl)Nc1ccc(S(=O)(=O)Nc2ncccn2)cc1	0.5	-0.1	-8.1	2.8	-3.9	/	/
C=CCOC(=O)C1=C[C@@H](c2ccc(C(F)(F)F)cc2)[C@H](CCCO)[C@@H](OCC)O1	20.1*	-1.5	-8.9	6.8	6.0	-0.9	-0.1
CCCCCCCCNC(C)C(O)c1ccc(SC(C)C)cc1 (stereo not drawn)	22.8*	3.6	-8.0	33.4	5.2	1.8	5.8
O=C1CN(S(=O)(=O)c2ccccc2)c2ccccc2N1	1.0	0.2	1.1	3.7	-29.9	/	/
CCCN1C(=O)S/C(=C/c2ccc(N3CCOCC3)o2)C1=O	20.5*	7.0	-4.1	19.0	22.3	30.9*	55.0*
CCCCCCCCN1C(=O)[C@H](CC(=O)NCCCC)C[C@@]2(C(=O)OCC)CCCC=C12	/	/	/	-1.8	-14.1	/	/
Cc1cccc(Cn2c(-c3ccc[nH]c3=O)nc3ccccc32)c1	-1.0	1.5	-15.4	0.9	-6.1	/	/
O=Cc1c[nH]c2ccc(C(=O)c3ccccc3)cc12	1.9	4.3	-21.9	0.1	-2.5	/	/
